# According to ChEMBL document CHEMBL4052804, “Design and synthesis of piperazine acetate podophyllotoxin ester derivatives targeting tubulin depolymerization as new anticancer agents” (Bioorg Med Chem Lett, 2017):
# Calls of active or inactive are those of the source. The calls are words filed in the database; no cut-off is given here.
# Key:
# MCF7 [1] = assay: Cell cycle arrest in human MCF7 cells assessed as accumulation at G1 phase at 0.6 uM after 12 hrs by propidium iodide staining based flow cytometric method (reference value: 58.69 to 62.23%); format: functional
# MCF7 [2] = assay: Induction of apoptosis in human MCF7 cells assessed as necrotic cells at 12 uM after 24 hrs by Annexin-V-FITC/propidium iodide staining based flow cytometric method (reference value: 2.35 to 2.49%); format: functional
# MCF7 [3] = assay: Cell cycle arrest in human MCF7 cells assessed as accumulation at G2/M phase at 0.6 uM after 8 hrs by propidium iodide staining based flow cytometric method (reference value: 7.59 to 9.58%); format: functional
# MCF7 [4] = assay: Cell cycle arrest in human MCF7 cells assessed as accumulation at G1 phase at 0.9 uM after 12 hrs by propidium iodide staining based flow cytometric method (reference value: 58.69 to 62.23%); format: functional
# MCF7 [5] = assay: Cell cycle arrest in human MCF7 cells assessed as accumulation at G2/M phase at 0.9 uM after 12 hrs by propidium iodide staining based flow cytometric method (reference value: 5.43 to 13.68%); format: functional
# MCF7 [6] = assay: Cell cycle arrest in human MCF7 cells assessed as accumulation at S phase at 0.6 uM after 8 hrs by propidium iodide staining based flow cytometric method (reference value: 29.55 to 32.22%); format: functional
# MCF7 [7] = assay: Cell cycle arrest in human MCF7 cells assessed as accumulation at G2/M phase at 0.6 uM after 16 hrs by propidium iodide staining based flow cytometric method (reference value: 7.59 to 9.58%); format: functional
# A549 = assay: Cytotoxicity against human A549 cells after 24 hrs by MTT assay; format: functional, cell-based; settings: A549, 24 h
# Summary of the method: (§1)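 In vitro antiproliferative screen by MTT assay against human MCF-7 breast, HeLa cervical, A549 lung adenocarcinoma and HepG-2 hepatoma cells. Output is the IC50.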
# MCF7 [8] = assay: Induction of apoptosis in human MCF7 cells assessed as early apoptotic cells at 12 uM after 24 hrs by Annexin-V-FITC/propidium iodide staining based flow cytometric method (reference value: 2.36 to 2.86%); format: functional
# MCF7 [9] = assay: Induction of apoptosis in human MCF7 cells assessed as necrotic cells at 8 uM after 24 hrs by Annexin-V-FITC/propidium iodide staining based flow cytometric method (reference value: 2.35 to 2.49%); format: functional
# MCF7 [10] = assay: Down regulation of cyclin A expression in human MCF7 cells at 0.5 to 2 uM after 24 hrs by Western blot analysis; format: functional, cell-based
# MCF7 [11] = assay: Down regulation of cyclin D1 expression in human MCF7 cells at 0.5 to 2 uM after 24 hrs by Western blot analysis; format: functional, cell-based
# MCF7 [12] = assay: Cell cycle arrest in human MCF7 cells assessed as accumulation at G2/M phase at 0.6 uM after 4 hrs by propidium iodide staining based flow cytometric method (reference value: 7.59 to 9.58%); format: functional
# MCF7 [13] = assay: Cell cycle arrest in human MCF7 cells assessed as accumulation at S phase at 0.9 uM after 12 hrs by propidium iodide staining based flow cytometric method (reference value: 27.63 to 32.34%); format: functional
# MCF7 [14] = assay: Cell cycle arrest in human MCF7 cells assessed as accumulation at S phase at 0.6 uM after 16 hrs by propidium iodide staining based flow cytometric method (reference value: 29.55 to 32.22%); format: functional
# MCF7 [15] = assay: Cell cycle arrest in human MCF7 cells assessed as accumulation at G1 phase at 0.3 uM after 12 hrs by propidium iodide staining based flow cytometric method (reference value: 58.69 to 62.23%); format: functional
# MCF7 [16] = assay: Cytotoxicity against human MCF7 cells after 24 hrs by MTT assay; format: functional, cell-based; settings: MCF7, 24 h; summary of the method: as §1
# MCF7 [17] = assay: Induction of apoptosis in human MCF7 cells assessed as viable cells at 12 uM after 24 hrs by Annexin-V-FITC/propidium iodide staining based flow cytometric method (reference value: 91.6 to 92.7%); format: functional; settings: MCF7, 24 h, read-out: Activity
# MCF7 [18] = assay: Induction of apoptosis in human MCF7 cells assessed as early apoptotic cells at 4 uM after 24 hrs by Annexin-V-FITC/propidium iodide staining based flow cytometric method (reference value: 2.36 to 2.86%); format: functional
# HeLa = assay: Cytotoxicity against human HeLa cells after 24 hrs by MTT assay; format: functional, cell-based; summary of the method: as §1
# MCF7 [19] = assay: Cell cycle arrest in human MCF7 cells assessed as accumulation at G1 phase at 0.6 uM after 8 hrs by propidium iodide staining based flow cytometric method (reference value: 60.19 to 60.87%); format: functional
# MCF7 [20] = assay: Upregulation of CDK1 expression in human MCF7 cells at 0.5 to 2 uM after 24 hrs by Western blot analysis; format: functional, cell-based
# MCF7 [21] = assay: Induction of apoptosis in human MCF7 cells assessed as early apoptotic cells at 2 uM after 24 hrs by Annexin-V-FITC/propidium iodide staining based flow cytometric method (reference value: 2.36 to 2.86%); format: functional
# HepG2 = assay: Cytotoxicity against human HepG2 cells after 24 hrs by MTT assay; format: functional, cell-based; settings: HepG2, 24 h; summary of the method: as §1
# MCF7 [22] = assay: Cell cycle arrest in human MCF7 cells assessed as accumulation at S phase at 0.3 uM after 12 hrs by propidium iodide staining based flow cytometric method (reference value: 27.63 to 32.34%); format: functional
# MCF7 [23] = assay: Induction of apoptosis in human MCF7 cells assessed as viable cells at 8 uM after 24 hrs by Annexin-V-FITC/propidium iodide staining based flow cytometric method (reference value: 91.6 to 92.7%); format: functional; settings: MCF7, 24 h, read-out: Activity
# MCF7 [24] = assay: Down regulation of cyclin B1 expression in human MCF7 cells at 0.5 to 2 uM after 24 hrs by Western blot analysis; format: functional, cell-based
# MCF7 [25] = assay: Cell cycle arrest in human MCF7 cells assessed as accumulation at G1 phase at 0.6 uM after 16 hrs by propidium iodide staining based flow cytometric method (reference value: 60.19 to 60.87%); format: functional
# MCF7 [26] = assay: Induction of apoptosis in human MCF7 cells assessed as late apoptotic cells at 8 uM after 24 hrs by Annexin-V-FITC/propidium iodide staining based flow cytometric method (reference value: 2 to 3.7%); format: functional
# Homo sapiens = species on record: Homo sapiens; assay: Induction of tubulin depolymerization in human MCF7 cells at 0.5 to 1 uM after 12 hrs by DAPI staining based confocal microscopic analysis; format: cell-based
# MCF7 [27] = assay: Induction of apoptosis in human MCF7 cells assessed as viable cells at 4 uM after 24 hrs by Annexin-V-FITC/propidium iodide staining based flow cytometric method (reference value: 91.6 to 92.7%); format: functional; settings: MCF7, 24 h, read-out: Activity
# MCF7 [28] = assay: Cell cycle arrest in human MCF7 cells assessed as accumulation at S phase at 0.6 uM after 12 hrs by propidium iodide staining based flow cytometric method (reference value: 27.63 to 32.34%); format: functional
# MCF7 [29] = assay: Induction of apoptosis in human MCF7 cells assessed as necrotic cells at 4 uM after 24 hrs by Annexin-V-FITC/propidium iodide staining based flow cytometric method (reference value: 2.35 to 2.49%); format: functional
# MCF7 [30] = assay: Induction of apoptosis in human MCF7 cells assessed as late apoptotic cells at 2 uM after 24 hrs by Annexin-V-FITC/propidium iodide staining based flow cytometric method (reference value: 2 to 3.7%); format: functional
smiles,measurement,setting,value
COc1cc([C@@H]2c3cc4c(cc3[C@H](OC(=O)CN3CCN(c5ccc(Cl)c(Cl)c5)CC3)[C@H]3COC(=O)[C@H]23)OCO4)cc(OC)c1OC,Activity,MCF7 [1],18.24 - 26.54%
same,Activity,MCF7 [2],6.91%
same,Activity,MCF7 [3],44.13%
same,Activity,MCF7 [4],8.32%
same,Activity,MCF7 [5],81.03%
same,Activity,MCF7 [6],26.13%
same,Activity,MCF7 [7],85.57%
same,IC50,A549,6.32 µM
same,Activity,MCF7 [8],17.5%
same,Activity,MCF7 [9],3.45%
same,Activity,MCF7 [10],Active
same,Activity,MCF7 [11],Active
same,Activity,MCF7 [12],29.43%
same,Activity,MCF7 [13],10.65%
same,Activity,MCF7 [14],5.92%
same,Activity,MCF7 [15],38.07%
same,IC50,MCF7 [16],2.78 µM
same,viability at 12 µM,MCF7 [17],55.2%
same,Activity,MCF7 [18],11.4%
same,IC50,HeLa,5.1 µM
same,Activity,MCF7 [19],29.54%
same,Activity,MCF7 [20],Active
same,Activity,MCF7 [21],10.1%
same,IC50,HepG2,7.93 µM
same,Activity,MCF7 [22],24.21%
same,viability at 8 µM,MCF7 [23],67.9%
same,Activity,MCF7 [24],Active
same,Activity,MCF7 [25],8.51%
same,Activity,MCF7 [26],14%
same,Activity,Homo sapiens,Active
same,viability at 4 µM,MCF7 [27],72.4%
same,Activity,MCF7 [28],4.21 - 20.78%
same,Activity,MCF7 [29],5.64%
same,Activity,MCF7 [30],6.11%
